Experimental data published in ChEMBL document CHEMBL1124235, “3-Phenoxypyridine 1-oxides as anticonvulsant agents” (1988).
Activity calls are given as the source filed them. The rule behind the calls is not given here.

Legend:
Mus musculus [1] = assay: Number of mice falling from an inverted wire mesh during a 1-min test period 20 min after ip administration at a dose of 10 mg/Kg in ataxia (inverted screen test); - denotes 'no animals fell'; assay type: functional, organism-based
Summary of the method: (§1)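 Mice were dosed ip and placed on an inverted wire mesh 20 min after injection, for a 1-min test. The number of mice that fell per dose group was counted, and a dash means none fell.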

Mus musculus [2] = assay: Number of mice falling from an inverted wire mesh during a 1-min test period 20 min after ip administration at a dose of 20 mg/Kg in ataxia (inverted screen test); 1/12; assay type: functional; summary of the method: as §1
Mus musculus [3] = assay: Number of mice falling from an inverted wire mesh during a 1-min test period 20 min after ip administration at a dose of 40 mg/Kg in ataxia (inverted screen test); 1/12; assay type: functional; summary of the method: as §1
Mus musculus [4] = assay: Number of mice falling from an inverted wire mesh during a 1-min test period 20 min after ip administration at a dose of 60 mg/Kg in ataxia (inverted screen test); 6/12; assay type: functional; summary of the method: as §1
Mus musculus [5] = assay: Increase in spontaneous locomotion activity after intraperitoneal administration in mice at a dose of 60 mg/kg; assay type: functional
Summary of the method: (§2)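 After ip injection, spontaneous locomotor activity was recorded automatically over a 1-h period beginning 20 min after dosing, with nine or more mice per dose group. Values are percent change from saline-treated mice.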

Mus musculus [6] = assay: Increase in spontaneous locomotion activity after intraperitoneal administration in mice at a dose of 10 mg/Kg; assay type: functional; summary of the method: as §2
Mus musculus [7] = assay: Increase in spontaneous locomotion activity after intraperitoneal administration in mice at a dose of 20 mg/Kg; assay type: functional; summary of the method: as §2
Mus musculus [8] = assay: Increase in spontaneous locomotion activity after intraperitoneal administration in mice at a dose of 40 mg/kg; assay type: functional; summary of the method: as §2
Mus musculus [9] = assay: Increase in spontaneous locomotion activity after intraperitoneal administration in mice at a dose of 5 mg/Kg; assay type: functional; summary of the method: as §2
Mus musculus [10] = assay: Dose required to protect Mice against tonic extension produced by maximal electroshock (MES) at 30 min post administration; assay type: functional; settings: 0.5 h, read-out: MED
Summary of the method: (§3)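 Male Swiss-Webster mice (25–32 g), with food and water before testing, were dosed ip, the compound being in water or suspended in 0.29% Methocel. Doses were counted as free base, at levels of 10, 30, 100, 300 or >300 mg/kg, with n = 5. At 30 min, 90 mA, 1 ms monophasic pulses at 100 Hz were given through ear clips for 0.2 s. Value is the lowest dose protecting ≥2 mice from tonic hind-limb extension.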

Mus musculus [11] = assay: Dose at which mouse exhibited ataxia using the inverted screen procedure at 30 min post administration; assay type: functional
Summary of the method: (§4)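 Mice (n = 5 per dose) were scored 30 min after dosing at levels of 10, 30, 100, 300 or >300 mg/kg. They were placed on an inverted wire-mesh square, and impaired mice fall off.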

Rattus norvegicus [12] = assay: Ataxia produced by […] in rat by po administration at 1 hr post dosing; assay type: functional
Summary of the method: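 Rats were dosed orally and checked 1.0 h afterwards. Ataxia was judged by visual (subjective) observation, not by rotarod. ED50 was calculated by probit analysis of quantal data from four dose groups of eight rats each, with 95% confidence intervals.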

Rattus norvegicus [13] = assay: Anticonvulsant activity by maximal electroshock test(MES) in rat by po administration at 1 hr postdosing; assay type: functional
Mus musculus [14] = assay: Ataxia produced by rotarod ataxia test (ROT) in mouse by ip administration at 0.5 hr post dosing
Mus musculus [15] = assay: Ataxia produced by rotarod ataxia test (ROT) in mouse by po administration at 0.5 hr post dosing
Mus musculus [16] = assay: Anticonvulsant activity by maximal electroshock test(MES) in mouse by ip administration at 0.5 hr postdosing
Mus musculus [17] = assay: Anticonvulsant activity by maximal electroshock test(MES) in mouse by po administration at 0.5 hr postdosing
Mus musculus [18] = assay: Number of mice falling from an inverted wire mesh during a 1-min test period 20 min after ip administration at a dose of 100 mg/Kg in ataxia (inverted screen test); - denotes 'no animals fell'; assay type: functional, organism-based; summary of the method: as §1
Mus musculus [19] = assay: Number of mice falling from an inverted wire mesh during a 1-min test period 20 min after ip administration at a dose of 30 mg/Kg in ataxia (inverted screen test); - denotes 'no animals fell'; assay type: functional, organism-based; summary of the method: as §1
Mus musculus [20] = assay: Increase in spontaneous locomotion activity after intraperitoneal administration in mice at a dose of 100 mg/Kg; assay type: functional; summary of the method: as §2
Mus musculus [21] = assay: Increase in spontaneous locomotion activity after intraperitoneal administration in mice at a dose of 30 mg/Kg; assay type: functional; summary of the method: as §2
Mus musculus [22] = assay: Number of mice falling from an inverted wire mesh during a 1-min test period 20 min after ip administration at a dose of 100 mg/Kg in ataxia (inverted screen test); 3/9; assay type: functional; summary of the method: as §1
Mus musculus [23] = assay: Dose required to protect Mice against tonic extension produced by maximal electroshock (MES) at 30 min post administration.; assay type: functional; settings: 0.5 h, read-out: MED; summary of the method: as §3
Mus musculus [24] = assay: Dose at which mouse exhibited ataxia using the inverted screen procedure at 30 min post administration.; assay type: functional; summary of the method: as §4
Mus musculus [25] = assay: Increase in spontaneous locomotion activity after intraperitoneal administration in mice at 10 mg/kg; no change; assay type: functional, organism-based; set-up: dose 10 mg/kg; summary of the method: as §2
Mus musculus [26] = assay: Number of mice falling from an inverted wire mesh during a 1-min test period 20 min after ip administration at given dose in ataxia (inverted screen test) at 20 mg/kg; - denotes 'no animals fell'; assay type: functional, organism-based; set-up: dose 20 mg/kg; summary of the method: as §1
Mus musculus [27] = assay: Number of mice falling from an inverted wire mesh during a 1-min test period 20 min after ip administration at given dose in ataxia (inverted screen test) at 40 mg/kg; - denotes 'no animals fell'; assay type: functional, organism-based; set-up: dose 40 mg/kg; summary of the method: as §1
Mus musculus [28] = assay: Number of mice falling from an inverted wire mesh during a 1-min test period 20 min after ip administration at given dose in ataxia (inverted screen test) at 10 mg/kg; - denotes 'no animals fell'; assay type: functional, organism-based; set-up: dose 10 mg/kg; summary of the method: as §1
Mus musculus [29] = assay: Number of mice falling from an inverted wire mesh during a 1-min test period 20 min after ip administration at given dose in ataxia (inverted screen test) at 100 mg/kg; - denotes 'no animals fell'; assay type: functional, organism-based; set-up: dose 100 mg/kg; summary of the method: as §1
Mus musculus [30] = assay: Increase in spontaneous locomotion activity after intraperitoneal administration in mice; 40 mg/kg; assay type: functional; summary of the method: as §2
Mus musculus [31] = assay: Increase in spontaneous locomotion activity after intraperitoneal administration in mice; at 100 mg/kg; assay type: functional; summary of the method: as §2
Mus musculus [32] = assay: Increase in spontaneous locomotion activity after intraperitoneal administration in mice at 20 mg/kg; assay type: functional; summary of the method: as §2
Mus musculus [33] = assay: Number of mice falling from an inverted wire mesh during a 1-min test period 20 min after ip administration at a dose of 100 mg/Kg in ataxia (inverted screen test); 2/9; assay type: functional; summary of the method: as §1
Mus musculus [34] = assay: Number of mice falling from an inverted wire mesh during a 1-min test period 20 min after ip administration at a dose of 30 mg/Kg in ataxia (inverted screen test); 1/9; assay type: functional; summary of the method: as §1
Mus musculus [35] = assay: Number of mice falling from an inverted wire mesh during a 1-min test period 20 min after ip administration at a dose of 10 mg/Kg in ataxia (inverted screen test ); - denotes 'no animals fell'; assay type: functional, organism-based; summary of the method: as §1

## Cc1cc[n+]([O-])cc1Oc1ccccc1
Mus musculus [1]
  Activity: Not toxic
Mus musculus [2]
  Activity: 1
Mus musculus [3]
  Activity: 1
Mus musculus [4]
  Activity: 6
Mus musculus [5]
  Change: 63%
Mus musculus [6]
  Change: 55%
Mus musculus [7]
  Change: 75%
Mus musculus [8]
  Change: 92%
Mus musculus [9]
  Change: 12%
Mus musculus [10]
  minimal effective dose: 30 mg/kg
Mus musculus [11]
  MAD: 100 mg/kg
Rattus norvegicus [12]
  ED50: 75 mg/kg
Rattus norvegicus [13]
  ED50: 11 mg/kg
Mus musculus [14]
  ED50: 76 mg/kg
Mus musculus [15]
  ED50: 300 mg/kg
Mus musculus [16]
  ED50: 23 mg/kg
Mus musculus [17]
  ED50: 85 mg/kg

## Cc1cc(Oc2ccccc2)c[n+]([O-])c1
Mus musculus [1]
  Activity: Not toxic
Mus musculus [18]
  Activity: Not toxic
Mus musculus [19]
  Activity: Not toxic
Mus musculus [6]
  Change: 87%
Mus musculus [20]
  Change: 228%
Mus musculus [21]
  Change: 186%
Mus musculus [10]
  minimal effective dose: 100 mg/kg
Mus musculus [11]
  MAD: 300 mg/kg

## CC(C)(C)c1cc[n+]([O-])cc1Oc1ccccc1
Mus musculus [10]
  minimal effective dose: 30 mg/kg
Mus musculus [11]
  MAD: 100 mg/kg

## OCc1ccncc1Oc1ccccc1
Mus musculus [10]
  minimal effective dose: 300 mg/kg
Mus musculus [11]
  MAD: 300 mg/kg

## Cc1ccc(Oc2ccccc2)c[n+]1[O-]
Mus musculus [1]
  Activity: Not toxic
Mus musculus [22]
  Activity: 3
Mus musculus [19]
  Activity: Not toxic
Mus musculus [6]
  Change: 32%
Mus musculus [20]
  Change: 134%
Mus musculus [21]
  Change: 96%
Mus musculus [23]
  minimal effective dose: 100 mg/kg
Mus musculus [24]
  MAD: 300 mg/kg

## [O-][n+]1ccc(C2CCCCC2)c(Oc2ccccc2)c1
Mus musculus [10]
  minimal effective dose: > 300 mg/kg
Mus musculus [11]
  MAD: 300 mg/kg

## O=Cc1cc[n+]([O-])cc1Oc1ccccc1
Mus musculus [10]
  minimal effective dose: 300 mg/kg
Mus musculus [11]
  MAD: >300 mg/kg

## O=S(=O)(O)O.c1ccc(Oc2cccnc2)cc1
Mus musculus [25]
  Activity: inactive
Mus musculus [26]
  Activity: Not toxic
Mus musculus [27]
  Activity: Not toxic
Mus musculus [28]
  Activity: Not toxic
Mus musculus [29]
  Activity: Not toxic
Mus musculus [30]
  Change: 53%
Mus musculus [31]
  Change: 15%
Mus musculus [32]
  Change: 28%
Mus musculus [10]
  minimal effective dose: 100 mg/kg
Mus musculus [11]
  MAD: 300 mg/kg

## [O-][n+]1ccc(Cl)c(Oc2ccccc2)c1
Mus musculus [10]
  minimal effective dose: > 300 mg/kg
Mus musculus [11]
  MAD: 300 mg/kg

## Cc1c(Oc2ccccc2)ccc[n+]1[O-]
Mus musculus [33]
  Activity: 2
Mus musculus [1]
  Activity: Not toxic
Mus musculus [19]
  Activity: Not toxic
Mus musculus [6]
  Change: 48%
Mus musculus [20]
  Change: 184%
Mus musculus [21]
  Change: 25%
Mus musculus [10]
  minimal effective dose: 300 mg/kg
Mus musculus [11]
  MAD: 300 mg/kg

## COc1ccc(Oc2c[n+]([O-])ccc2C)cc1
Mus musculus [10]
  minimal effective dose: 300 mg/kg
Mus musculus [11]
  MAD: 300 mg/kg

## [O-][n+]1cccc(Oc2ccccc2)c1
Mus musculus [34]
  Activity: 1
Mus musculus [35]
  Activity: Not toxic
Mus musculus [18]
  Activity: Not toxic
Mus musculus [6]
  Change: 19%
Mus musculus [20]
  Change: 122%
Mus musculus [21]
  Change: 45%
Mus musculus [10]
  minimal effective dose: 100 mg/kg
Mus musculus [11]
  MAD: 300 mg/kg

## Cc1ccc(Oc2c[n+]([O-])ccc2C)cc1
Mus musculus [10]
  minimal effective dose: 300 mg/kg
Mus musculus [11]
  MAD: 300 mg/kg

## CCc1cc[n+]([O-])cc1Oc1ccccc1
Mus musculus [10]
  minimal effective dose: 30 mg/kg
Mus musculus [11]
  MAD: 100 mg/kg

## CC(C)c1cc[n+]([O-])cc1Oc1ccccc1
Mus musculus [10]
  minimal effective dose: 30 mg/kg
Mus musculus [11]
  MAD: 100 mg/kg

## N#Cc1cc[n+]([O-])cc1Oc1ccccc1
Mus musculus [10]
  minimal effective dose: 300 mg/kg
Mus musculus [11]
  MAD: 300 mg/kg

## c1ccc2c(c1)Cc1ccncc1O2
Mus musculus [10]
  minimal effective dose: 100 mg/kg
Mus musculus [11]
  MAD: 300 mg/kg

## O=c1c2ccccc2oc2c[n+]([O-])ccc12
Mus musculus [10]
  minimal effective dose: > 300 mg/kg
Mus musculus [11]
  MAD: 300 mg/kg

## [O-][n+]1ccc(CO)c(Oc2ccccc2)c1
Mus musculus [10]
  minimal effective dose: 300 mg/kg
Mus musculus [11]
  MAD: 30 mg/kg

## Cc1cc[n+]([O-])cc1Oc1ccc(Cl)cc1
Mus musculus [10]
  minimal effective dose: 100 mg/kg
Mus musculus [11]
  MAD: 100 mg/kg

## O=C(O)c1cc[n+]([O-])cc1Oc1ccccc1
Mus musculus [10]
  minimal effective dose: > 300 mg/kg
Mus musculus [11]
  MAD: >300 mg/kg
